According to ChEMBL document CHEMBL5149984, “Discovery of HN37 as a Potent and Chemically Stable Antiepileptic Drug Candidate” (J Med Chem, 2021):

Columns and labels:
[1] = target: T1, Potassium voltage-gated channel subfamily KQT member 1 (Homo sapiens, UniProt P51787); experiment: Agonist activity at human KCNQ1 channel expressed in CHO cells assessed as amplitude change of outward current at 10 uM by patch clamp method; format: cell-based
T1 sequence (P51787 whole entry): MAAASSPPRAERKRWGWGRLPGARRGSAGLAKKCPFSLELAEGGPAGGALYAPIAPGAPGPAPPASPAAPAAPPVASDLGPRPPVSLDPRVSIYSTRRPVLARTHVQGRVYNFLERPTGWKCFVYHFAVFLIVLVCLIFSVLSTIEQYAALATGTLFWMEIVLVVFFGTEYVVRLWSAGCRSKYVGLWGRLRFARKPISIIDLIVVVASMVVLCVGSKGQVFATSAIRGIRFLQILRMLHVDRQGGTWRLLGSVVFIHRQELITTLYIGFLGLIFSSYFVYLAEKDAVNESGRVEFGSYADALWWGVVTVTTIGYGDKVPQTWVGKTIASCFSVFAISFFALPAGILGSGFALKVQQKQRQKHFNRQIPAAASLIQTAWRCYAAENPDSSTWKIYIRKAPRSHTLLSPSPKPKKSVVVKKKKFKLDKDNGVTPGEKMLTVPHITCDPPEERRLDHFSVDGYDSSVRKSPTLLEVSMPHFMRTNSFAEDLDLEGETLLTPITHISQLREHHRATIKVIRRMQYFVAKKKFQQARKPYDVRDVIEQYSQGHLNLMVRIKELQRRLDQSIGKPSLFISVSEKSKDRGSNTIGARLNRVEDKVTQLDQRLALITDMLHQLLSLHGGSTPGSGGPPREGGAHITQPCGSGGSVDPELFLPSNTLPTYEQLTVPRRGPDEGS
Procedure, shortened: (§1)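 Whole-cell patch clamp at room temperature on CHO cells (DMEM/F12, 10% FBS) transiently co-transfected with EGFP and hKCNQ1, rKCNQ2, rKCNQ3 A278T, hKCNQ4 or hKCNQ5; KCNQ2/3 at 1:1 cDNA ratio. Pipette solution 145 mM KCl, 5 mM MgATP, pH 7.3; bath 140 mM NaCl, 5 mM KCl, pH 7.4, under perfusion. V1/2 from Boltzmann fits; I/I0 is current amplitude with versus without compound; n = 4−6.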

[2] = target: Potassium voltage-gated channel subfamily KQT member 2/member 3 (Rattus norvegicus) (UniProt O88943+O88944); experiment: Agonist activity at rat KCNQ2/3 channel expressed in CHO cells assessed as shift of half voltage of maximal activation at 10 uM by patch clamp method; format: cell-based; conditions: filed as agonist; procedure, shortened: as §1
[3] = target: Potassium voltage-gated channel subfamily KQT member 5 (Homo sapiens) (UniProt Q9NR82); experiment: Agonist activity at human KCNQ5 channel expressed in CHO cells assessed as amplitude change of outward current at 10 uM by patch clamp method; format: cell-based; conditions: filed as agonist; procedure, shortened: as §1
[4] = target: Potassium voltage-gated channel subfamily KQT member 5 (Homo sapiens) (UniProt Q9NR82); experiment: Agonist activity at human KCNQ5 channel expressed in CHO cells assessed as shift of half voltage of maximal activation at 10 uM by patch clamp method; format: cell-based; conditions: filed as agonist; procedure, shortened: as §1
[5] = target: T1, Potassium voltage-gated channel subfamily KQT member 1; experiment: Agonist activity at human KCNQ1 channel expressed in CHO cells assessed as shift of half voltage of maximal activation at 10 uM by patch clamp method; format: cell-based; procedure, shortened: as §1
[6] = Cmax in Sprague-Dawley rat at 2 mg/kg, po measured upto 24 hrs by LC-MS/MS method; format: ADME, organism-based; set-up: time < 24 hrs, dose 2 mg/kg, route po; conditions: in vivo
Procedure, shortened: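 Male SD rats (180−220 g) dosed orally at 2, 6 or 20 mg/kg in escalating fashion, handled as in the mouse study: 12 h fast, acetonitrile extraction of plasma, LC−MS/MS quantification. AUC0−t by trapezoidal method to the last measurable concentration.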

[7] = Ratio of drug concentration in brain to plasma of MES induced Kunming mouse model of seizure
CYP2B6 = CYP2B6 (Homo sapiens, UniProt P20813); experiment: Inhibition of human liver microsome CYP2B6 at 0.10 to 50 uM preincubated with NADPH for 0.5 hrs followed by substrate addition by LC-MS/MS method relative to control; format: ADME; conditions: liver microsomes, dose 0.1-50 µM
Mus musculus = experiment: Anticonvulsant activity in MES induced Kunming mouse model of seizure at 5 mg/kg, po after 1 hr; format: functional
Procedure, shortened: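 MES test in male KM mice. Compounds freshly suspended in 0.5% CMC-Na and given by gavage at 20 mL/kg; 160 V stimulus through ear clips. Protection scored as absence of hindlimb tonic extension; time course at 0.25, 0.5, 1 and 2 h, otherwise tested at 1 h. ED50 from dose−response by nonlinear regression; Fisher's exact test versus vehicle.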

[8] = Metabolic stability in dog liver microsomes assessed as half life; format: ADME, Canis lupus familiaris, Microsome
CYP2C19 = CYP2C19 (Homo sapiens, UniProt P33261); experiment: Inhibition of human liver microsome CYP2C19 at 0.10 to 50 uM preincubated with NADPH for 0.5 hrs followed by substrate addition by LC-MS/MS method relative to control; format: ADME; conditions: liver microsomes, dose 0.1-50 µM
CYP2C8 = CYP2C8 (Homo sapiens, UniProt P10632); experiment: Ratio of IC50 for human liver microsome CYP2C8 in absence of NADPH to IC50 for human liver microsome CYP2C8 in presence of NADPH; conditions: liver microsomes, read-out: Ratio IC50
[9] = Tmax in Kunming mouse brain at 5 mg/kg, po measured upto 24 hrs by LC-MS/MS method; format: ADME, organism-based
Procedure, shortened: (§2)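 Male KM mice (18–24 g), fasted 12 h before and 2 h after dosing, n = 3 per time point. Oral dose in 5% DMSO/5% Tween 80/90% saline; i.v. dose is that formulation diluted in saline with 1% Tween 80. Blood sampled 0.25–24 h after oral dosing, 0.083–24 h after i.v.; whole brain taken after oral dosing. Acetonitrile extraction with internal standard, LC-MS/MS.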

[10] = target: Potassium voltage-gated channel subfamily KQT member 5 (Homo sapiens) (UniProt Q9NR82); experiment: Agonist activity at human KCNQ5 channel expressed in CHO cells assessed as amplitude change of outward current at 0.1 uM by patch clamp method; format: cell-based; conditions: filed as agonist; procedure, shortened: as §1
[11] = Half life in Kunming mouse plasma at 5 mg/kg, po measured upto 24 hrs by LC-MS/MS method; format: ADME, organism-based
Procedure, shortened: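 Male KM mice (18−24 g) fasted 12 h before and 2 h after dosing, given 5 mg/kg orally in 5% DMSO/5% Tween 80/90% normal saline (n = 3 per time point). Aortic blood taken at 0.25–24 h and whole brain collected. Acetonitrile extraction with internal standard, then LC−MS/MS. Bioavailability calculated against the 2 mg/kg i.v. arm.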

[12] = Volume of distribution at steady state in Kunming mouse plasma at 2 mg/kg, iv measured upto 24 hrs by LC-MS/MS method; format: ADME, organism-based; conditions: in vivo; procedure, shortened: as §2
[13] = Half life in Kunming mouse plasma at 2 mg/kg, iv measured upto 24 hrs by LC-MS/MS method; format: ADME, organism-based
Procedure, shortened: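 Male KM mice (n = 3 per time point) given 2 mg/kg i.v. in normal saline with 1% Tween 80, diluted from the oral formulation. Retro-orbital plexus blood taken at 0.083–24 h. Plasma extracted with acetonitrile plus internal standard and assayed by LC−MS/MS.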

Rattus norvegicus = species: Rattus norvegicus; experiment: Potency index, ratio of retigabine ED50 to test compound ED50 for anticonvulsant activity in MES induced rat model of seizure after 1 hr; format: functional
CHO = experiment: Agonist activity at rat KCNQ3 A278T mutant expressed in CHO cells assessed as shift of half voltage of maximal activation at 0.1 uM by patch clamp method; format: cell-based; conditions: filed as agonist; procedure, shortened: as §1

Chain of Potassium voltage-gated channel subfamily KQT member 5 (Homo sapiens) (Q9NR82 whole entry): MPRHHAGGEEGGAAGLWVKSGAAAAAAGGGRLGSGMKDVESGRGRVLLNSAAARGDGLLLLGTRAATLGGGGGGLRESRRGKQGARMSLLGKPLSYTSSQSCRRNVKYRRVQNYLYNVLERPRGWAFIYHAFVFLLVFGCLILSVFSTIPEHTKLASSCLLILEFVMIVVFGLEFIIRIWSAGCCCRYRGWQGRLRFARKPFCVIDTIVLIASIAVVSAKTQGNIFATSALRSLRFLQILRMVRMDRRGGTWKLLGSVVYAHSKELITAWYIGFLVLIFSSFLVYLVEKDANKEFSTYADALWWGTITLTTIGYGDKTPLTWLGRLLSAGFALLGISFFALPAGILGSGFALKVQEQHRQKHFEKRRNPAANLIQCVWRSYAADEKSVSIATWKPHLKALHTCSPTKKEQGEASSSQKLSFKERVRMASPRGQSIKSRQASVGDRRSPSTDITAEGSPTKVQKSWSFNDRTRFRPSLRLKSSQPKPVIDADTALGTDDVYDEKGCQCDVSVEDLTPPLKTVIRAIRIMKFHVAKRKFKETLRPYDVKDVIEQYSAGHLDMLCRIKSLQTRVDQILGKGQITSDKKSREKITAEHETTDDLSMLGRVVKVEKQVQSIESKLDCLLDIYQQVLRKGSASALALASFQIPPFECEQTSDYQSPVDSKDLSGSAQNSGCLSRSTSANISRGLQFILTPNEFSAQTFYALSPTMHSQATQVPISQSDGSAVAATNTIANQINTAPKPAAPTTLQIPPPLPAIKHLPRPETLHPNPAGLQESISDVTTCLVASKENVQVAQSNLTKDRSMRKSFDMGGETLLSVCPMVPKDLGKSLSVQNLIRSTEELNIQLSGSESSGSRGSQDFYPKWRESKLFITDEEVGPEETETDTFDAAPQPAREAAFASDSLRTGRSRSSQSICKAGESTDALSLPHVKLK
Chain of CYP2C19 (P33261 whole entry): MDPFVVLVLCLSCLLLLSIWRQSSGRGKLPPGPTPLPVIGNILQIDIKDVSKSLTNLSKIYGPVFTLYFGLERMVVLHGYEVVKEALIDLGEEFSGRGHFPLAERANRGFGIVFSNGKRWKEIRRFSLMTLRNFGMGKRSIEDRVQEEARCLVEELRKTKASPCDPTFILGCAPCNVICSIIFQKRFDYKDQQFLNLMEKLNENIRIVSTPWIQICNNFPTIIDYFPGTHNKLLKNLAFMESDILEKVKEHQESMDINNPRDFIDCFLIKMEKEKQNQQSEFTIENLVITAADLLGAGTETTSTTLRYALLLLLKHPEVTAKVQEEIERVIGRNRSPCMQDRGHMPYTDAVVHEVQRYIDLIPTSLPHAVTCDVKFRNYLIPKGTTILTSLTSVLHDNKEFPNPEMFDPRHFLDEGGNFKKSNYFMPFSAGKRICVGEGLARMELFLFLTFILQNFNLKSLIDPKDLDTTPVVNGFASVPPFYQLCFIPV
Chain of CYP2C8 (P10632 whole entry): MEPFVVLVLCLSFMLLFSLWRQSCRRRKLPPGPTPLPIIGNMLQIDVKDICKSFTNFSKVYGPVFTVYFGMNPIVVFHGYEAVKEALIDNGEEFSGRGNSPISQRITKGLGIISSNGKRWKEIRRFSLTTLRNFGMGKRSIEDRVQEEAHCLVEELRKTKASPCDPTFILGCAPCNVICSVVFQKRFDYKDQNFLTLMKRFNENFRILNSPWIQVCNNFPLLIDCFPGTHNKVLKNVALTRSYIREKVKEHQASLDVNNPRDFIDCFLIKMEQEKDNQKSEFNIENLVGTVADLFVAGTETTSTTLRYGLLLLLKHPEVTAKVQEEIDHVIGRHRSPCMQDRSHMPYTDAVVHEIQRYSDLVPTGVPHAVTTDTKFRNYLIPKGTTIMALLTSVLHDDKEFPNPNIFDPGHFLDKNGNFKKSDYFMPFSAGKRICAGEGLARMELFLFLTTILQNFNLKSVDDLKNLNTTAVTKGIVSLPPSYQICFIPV
Chain of CYP2B6 (P20813 whole entry): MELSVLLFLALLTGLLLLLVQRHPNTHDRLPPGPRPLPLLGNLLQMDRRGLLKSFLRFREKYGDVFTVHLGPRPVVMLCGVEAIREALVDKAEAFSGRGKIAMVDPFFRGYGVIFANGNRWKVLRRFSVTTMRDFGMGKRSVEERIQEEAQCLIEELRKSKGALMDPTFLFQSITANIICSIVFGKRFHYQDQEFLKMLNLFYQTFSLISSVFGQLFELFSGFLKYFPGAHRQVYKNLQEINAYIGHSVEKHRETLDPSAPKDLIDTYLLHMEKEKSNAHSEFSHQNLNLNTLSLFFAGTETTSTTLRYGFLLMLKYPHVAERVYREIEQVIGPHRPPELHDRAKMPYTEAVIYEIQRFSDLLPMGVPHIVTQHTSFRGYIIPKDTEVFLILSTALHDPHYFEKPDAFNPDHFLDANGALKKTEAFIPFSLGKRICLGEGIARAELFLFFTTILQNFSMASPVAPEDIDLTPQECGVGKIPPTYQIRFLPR

Row | Structure (SMILES) | Activity [1] | Activity [2] | Activity [3] | Activity [4] | Activity [5] | Cmax [6] | Kp [7] | inhibition at 0.5 h, up to 50 µM (CYP2B6) | Activity (Mus musculus) | half-life [8] | inhibition at 0.5 h, up to 50 µM (CYP2C19) | IC50 shift (CYP2C8) | Tmax [9] | Activity [10] | half-life [11] | Vdss [12] | half-life [13] | Ratio ED50 (Rattus norvegicus) | Activity (CHO)
1 | CCOC(=O)Nc1ccc(NCc2ccc(F)cc2)cc1N [EZOGABINE] | 1.01 | -34.3 mV | 3.04 | 0.09 mV | -8.03 mV | – | – | – | – | – | – | – | – | – | – | – | – | – | –
2 | C#CCN(Cc1ccc(F)cc1)c1cc(C)c(NC(=O)OC)c(C)c1 | – | – | – | – | – | 88.2 ng/mL | 1.4 | < 25% | 100% | 35.5 min | < 25% | > 1.5 | 15 min | 3.14 | 117 min | 2.89 L/kg | 48 min | 2 | -43.1 mV
